Assay results taken from ChEMBL document CHEMBL2346509, “Novel R-roscovitine NO-donor hybrid compounds as potential pro-resolution of inflammation agents” (2013).
Activity calls are given as the source filed them. No cut-off for these calls is given here.

Tests used:
Neutrophil [1] = experiment: Induction of apoptosis in human neutrophils assessed as pre-necrotic cells at 3 uM after 6 hrs by annexin V/propidium iodide staining based flow cytometric analysis in presence of PTIO; type: functional, cell-based
Summary of the method: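 Healthy-volunteer neutrophils (>96% pure) at 5 × 10^6/mL in IMDM with 0.1% BSA and penicillin/streptomycin, 37 °C, 5% CO2, in duplicate. Co-incubated with the NO scavenger PTIO, made directly in IMDM. Final DMSO 0.04–0.12%. Cells stained with annexin V (1/500 in CaCl2–HBSS binding buffer) 10 min on ice in the dark, then PI added before flow cytometry.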

Neutrophil [2] = experiment: Induction of apoptosis in human neutrophils assessed as pre-necrotic cells at 3 to 10 uM after 6 hrs by annexin V/propidium iodide staining based flow cytometric analysis in presence of ODQ; type: functional, cell-based
Summary of the method: (§1)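 Human blood neutrophils at 5 × 10^6/mL in IMDM/0.1% BSA with antibiotics were pre-incubated for 15 min with L-NAME (prepared in IMDM) or with ODQ (10 μM; from a 10 mM stock in 0.01% NaOH). Test compounds were then added from DMSO stocks and cells cultured in duplicate at 37 °C, 5% CO2. Apoptosis was read by annexin V/PI flow cytometry.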

Neutrophil [3] = experiment: Induction of apoptosis in human neutrophils at 10 uM by annexin V/propidium iodide staining based flow cytometric analysis; type: functional, cell-based; details: TDE = time-dependent effect
Summary of the method: (§2)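 Neutrophils isolated from peripheral blood of healthy volunteers (>96% purity), resuspended at 5 × 10^6/mL in IMDM with penicillin, streptomycin and 0.1% w/v BSA. Compounds from 50 mM DMSO stocks (final DMSO 0.04–0.12%) were added just before cells, in duplicate, at 37 °C, 5% CO2. Cells were stained with annexin V in Ca-containing HBSS on ice for 10 min in the dark, PI was added, and cells were analysed by flow cytometry. Diff-Quick morphology confirmed results.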

Neutrophil [4] = experiment: Induction of apoptosis in human neutrophils assessed as secondary necrosis at 10 uM after 8 hrs by annexin V/propidium iodide staining based flow cytometric analysis
Neutrophil [5] = experiment: Induction of apoptosis in human neutrophils assessed as pre-necrotic cells after 6 hrs by annexin V/propidium iodide staining based flow cytometric analysis; type: functional, cell-based; summary of the method: as §2
Neutrophil [6] = experiment: Induction of apoptosis in human neutrophils assessed as pre-necrotic cells at 3 to 10 uM after 6 hrs by annexin V/propidium iodide staining based flow cytometric analysis in presence of L-NAME; type: functional, cell-based; summary of the method: as §1
Neutrophil [7] = experiment: Induction of apoptosis in human neutrophils assessed as cellular shrinkage and nuclear pyknosis at 3 uM after 6 hrs by light microscopy analysis; type: functional, cell-based
Summary of the method: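 Neutrophils isolated from healthy volunteers' citrated blood by dextran sedimentation and a density gradient (granulocytes at the 70:81 boundary, >96% pure). Cells at 5 × 10^6/mL in IMDM with penicillin/streptomycin and 0.1% BSA, 37 °C, 5% CO2, treated in duplicate. Final DMSO 0.04–0.12%. Cells cytocentrifuged, methanol-fixed 2 min, Diff-Quick stained, and scored for apoptotic morphology at 40× and 100×.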

Neutrophil [8] = experiment: Induction of apoptosis in human neutrophils assessed as apoptotic cells at 3 uM after 6 hrs by annexin V/propidium iodide staining based flow cytometric analysis; type: functional; summary of the method: as §2
Neutrophil [9] = experiment: Induction of apoptosis in human neutrophils assessed as necrotic cells at 3 uM after 6 hrs by annexin V/propidium iodide staining based flow cytometric analysis; type: functional; summary of the method: as §2
Neutrophil [10] = experiment: Induction of apoptosis in human neutrophils assessed as pre-necrotic cells at 3 uM after 6 hrs by annexin V/propidium iodide staining based flow cytometric analysis; type: functional; summary of the method: as §2
Neutrophil [11] = experiment: Induction of apoptosis in human neutrophils assessed as viable cells at 3 uM after 6 hrs by annexin V/propidium iodide staining based flow cytometric analysis; type: functional; details: read-out: Activity; summary of the method: as §2

Row | Compound | Activity (Neutrophil [1]) | Activity (Neutrophil [2]) | Activity (Neutrophil [3]) | Activity (Neutrophil [4]) | Activity (Neutrophil [5]) | Activity (Neutrophil [6]) | Activity (Neutrophil [7]) | Activity (Neutrophil [8]) [%] | Activity (Neutrophil [9]) [%] | Activity (Neutrophil [10]) [%] | viability at 3 µM (Neutrophil [11]) [%]
1 | CN1C(=O)[C@]23CC4=CC=C[C@H](O)[C@H]4N2C(=O)[C@@]1(CO)SS3 | Active |  |  |  |  |  |  |  |  |  | 
2 | CC[C@H](CO)Nc1nc(NCc2ccc(OCc3no[n+]([O-])c3C(N)=O)cc2)c2ncn(C(C)C)c2n1 |  | Active | tde | Active | Dose-dependent effect | Active |  |  |  |  | 
3 | CC[C@H](COC(=O)CCCO[N+](=O)[O-])Nc1nc(NCc2ccccc2)c2ncn(C(C)C)c2n1 |  | Active | tde | Active | Dose-dependent effect | Active |  |  |  |  | 
4 | CC[C@H](CO)Nc1nc(NCc2ccccc2)c2ncn(C(C)C)c2n1 [SELICICLIB] | Active | Active | tde | Active |  | Active | Active | 6.98 | 0.386 | 0.033 | 92.6
5 | CC[C@H](CO)Nc1nc(NCc2ccc(OCCCO[N+](=O)[O-])cc2)c2ncn(C(C)C)c2n1 | inactive | Active | tde | Active | Dose-dependent effect | Active | Active | 86.9 | 0.63 | 0.017 | 12.5
6 | CC[C@H](CO)Nc1nc(NCc2ccc(OCc3nonc3C(N)=O)cc2)c2ncn(C(C)C)c2n1 |  |  |  |  | Dose-dependent effect |  |  |  |  |  | 
7 | CC[C@H](CO)Nc1nc(NCc2ccc(OCCCOC)cc2)c2ncn(C(C)C)c2n1 |  | Active |  |  | Dose-dependent effect | Active |  |  |  |  | 
